Calls of active or inactive are those of the source. No cut-off for these calls is given here.
Test system: Trypanosoma brucei rhodesiense
Test: Antitrypanosomal activity against Trypanosoma brucei rhodesiense STIB900 infected in NMRI mouse assessed as host survival after 60 days at 20 mg/kg, ip qd for 4 days administered after 3 to 6 days postinfection
Format: functional, organism-based
Set-up: dose 20 mg/kg
Details: not given
Procedure, shortened: (§1)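 Female NMRI mice infected ip with 2 10^4 bloodstream STIB900 forms; groups of four dosed ip (4 × 20 mg/kg) or orally (4 × 50 mg/kg) on days 3–6 post-infection; untreated infected controls. Tail-blood parasitemia followed to day 60; surviving aparasitemic mice at day 60 counted cured; mean survival and relapse days recorded.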

With `c1cc(Nc2ccc(NC3=NCCN3)cc2)ccc1NC1=NCCN1` the Activity was “Active”.

Test system: Trypanosoma brucei rhodesiense
Test: Antitrypanosomal activity against Trypanosoma brucei rhodesiense STIB900 infected in NMRI mouse assessed as host survival after 60 days at 50 mg/kg, po qd for 4 days administered after 3 to 6 days postinfection
Format: functional, organism-based
Set-up: dose 50 mg/kg
Details: not given
Procedure, shortened: as §1

With `c1cc(Nc2ccc(NC3=NCCN3)cc2)ccc1NC1=NCCN1` the Activity was “inactive”.

Test system: Leishmania donovani
Test: Antiprotozoal activity against amastigotes of Leishmania donovani MHOM/ET/67/L82 by alamar blue assay
Format: functional, organism-based
Details: not given
Procedure, shortened: (§2)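 Alamar blue read-out; IC50 determined against bloodstream-form STIB900 trypanosomes, axenically grown L. donovani MHOM/ET/67/L82 amastigotes, or rat skeletal myoblast L-6 cells (cytotoxicity).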

Point of comparison: `O=C1c2ccccc2C(=O)N1CCN(OCc1ccccc1)C(=S)Nc1ccc(Nc2ccc(NC(=S)N(CCN3C(=O)c4ccccc4C3=O)OCc3ccccc3)cc2)cc1`, IC50 36 µM. Against it:
- CON(CCNC(=S)Nc1ccc(Nc2ccc(NC(=S)NCCN(OC)S(=O)(=O)c3ccccc3[N+](=O)[O-])cc2)cc1)S(=O)(=O)c1ccccc1[N+](=O)[O-] — 1.9-fold higher, 68 µM
- CON(CCN1C(=O)c2ccccc2C1=O)C(=S)Nc1ccc(Nc2ccc(NC(=S)N(CCN3C(=O)c4ccccc4C3=O)OC)cc2)cc1 — 1.9-fold higher, 69 µM
- c1cc(Nc2ccc(NC3=NCCS3)cc2)ccc1NC1=NCCS1 — 3.3-fold higher, 120 µM
- CCON(CCNC(=S)Nc1ccc(Nc2ccc(NC(=S)NCCN(OCC)S(=O)(=O)c3ccccc3[N+](=O)[O-])cc2)cc1)S(=O)(=O)c1ccccc1[N+](=O)[O-] — 2.6-fold lower, 14 µM

Test system: L6
Test: Cytotoxicity against rat L6 cells
Format: cell-based
Details: not given
Procedure, shortened: as §2

Point of comparison: `c1cc(Nc2ccc(NC3=NCCS3)cc2)ccc1NC1=NCCS1`, IC50 52 µM. Against it:
- O=C1c2ccccc2C(=O)N1CCN(OCc1ccccc1)C(=S)Nc1ccc(Nc2ccc(NC(=S)N(CCN3C(=O)c4ccccc4C3=O)OCc3ccccc3)cc2)cc1 — higher, > 102 µM
- CON(CCNC(=S)Nc1ccc(Nc2ccc(NC(=S)NCCN(OC)S(=O)(=O)c3ccccc3[N+](=O)[O-])cc2)cc1)S(=O)(=O)c1ccccc1[N+](=O)[O-] — higher, > 107 µM
- CON(CCN1C(=O)c2ccccc2C1=O)C(=S)Nc1ccc(Nc2ccc(NC(=S)N(CCN3C(=O)c4ccccc4C3=O)OC)cc2)cc1 — higher, > 124 µM
- CCON(CCNC(=S)Nc1ccc(Nc2ccc(NC(=S)NCCN(OCC)S(=O)(=O)c3ccccc3[N+](=O)[O-])cc2)cc1)S(=O)(=O)c1ccccc1[N+](=O)[O-] — within 1.5-fold, 67 µM

Test system: Plasmodium falciparum
Test: Antiprotozoal activity against chloroquine and pyrimethamine-resistant erythrocytic stages of Plasmodium falciparum K1 by [3H]hypoxanthine incorporation assay
Format: functional, organism-based
Details: not given
Procedure, shortened: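 P. falciparum K1 (chloroquine- and pyrimethamine-resistant) erythrocytic stages; IC50 determined by [3H]hypoxanthine incorporation assay.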

Point of comparison: `CCON(CCNC(=S)Nc1ccc(Nc2ccc(NC(=S)NCCN(OCC)S(=O)(=O)c3ccccc3[N+](=O)[O-])cc2)cc1)S(=O)(=O)c1ccccc1[N+](=O)[O-]`, IC50 1940 nM. Against it:
- O=C1c2ccccc2C(=O)N1CCN(OCc1ccccc1)C(=S)Nc1ccc(Nc2ccc(NC(=S)N(CCN3C(=O)c4ccccc4C3=O)OCc3ccccc3)cc2)cc1 — within 1.5-fold, 1360 nM
- CON(CCNC(=S)Nc1ccc(Nc2ccc(NC(=S)NCCN(OC)S(=O)(=O)c3ccccc3[N+](=O)[O-])cc2)cc1)S(=O)(=O)c1ccccc1[N+](=O)[O-] — within 1.5-fold, 1810 nM
- CON(CCN1C(=O)c2ccccc2C1=O)C(=S)Nc1ccc(Nc2ccc(NC(=S)N(CCN3C(=O)c4ccccc4C3=O)OC)cc2)cc1 — within 1.5-fold, 2640 nM
- c1cc(Nc2ccc(NC3=NCCN3)cc2)ccc1NC1=NCCN1 — 220-fold lower, 9 nM
- c1cc(Nc2ccc(NC3=NCCS3)cc2)ccc1NC1=NCCS1 — within 1.5-fold, 2430 nM

Test system: not listed separately
Test: Selectivity index, ratio of IC50 for rat L6 cells to IC50 for Trypanosoma brucei rhodesiense STIB900
Format: toxicity, cell-based
Details: L6 cells versus Trypanosoma brucei rhodesiense STIB900, read-out: Ratio IC50
Procedure, shortened: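 Selectivity index = IC50 (rat L-6 myoblasts)/IC50 (T. b. rhodesiense STIB900 bloodstream forms). Both IC50 values were determined by Alamar blue assay.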

Point of comparison: `c1cc(Nc2ccc(NC3=NCCS3)cc2)ccc1NC1=NCCS1`, selectivity ratio 4.7. Against it:
- c1cc(Nc2ccc(NC3=NCCN3)cc2)ccc1NC1=NCCN1 — higher, 3070

Test system: Trypanosoma brucei rhodesiense
Test: Antiprotozoal activity against bloodstream forms of Trypanosoma brucei rhodesiense STIB900 by alamar blue assay
Format: functional, organism-based
Details: not given
Procedure, shortened: as §2

Point of comparison: `CON(CCNC(=S)Nc1ccc(Nc2ccc(NC(=S)NCCN(OC)S(=O)(=O)c3ccccc3[N+](=O)[O-])cc2)cc1)S(=O)(=O)c1ccccc1[N+](=O)[O-]`, IC50 61.3 µM. Against it:
- O=C1c2ccccc2C(=O)N1CCN(OCc1ccccc1)C(=S)Nc1ccc(Nc2ccc(NC(=S)N(CCN3C(=O)c4ccccc4C3=O)OCc3ccccc3)cc2)cc1 — within 1.5-fold, 86.7 µM
- CON(CCN1C(=O)c2ccccc2C1=O)C(=S)Nc1ccc(Nc2ccc(NC(=S)N(CCN3C(=O)c4ccccc4C3=O)OC)cc2)cc1 — within 1.5-fold, 73.8 µM
- c1cc(Nc2ccc(NC3=NCCS3)cc2)ccc1NC1=NCCS1 — 5.5-fold lower, 11.1 µM
- CCON(CCNC(=S)Nc1ccc(Nc2ccc(NC(=S)NCCN(OCC)S(=O)(=O)c3ccccc3[N+](=O)[O-])cc2)cc1)S(=O)(=O)c1ccccc1[N+](=O)[O-] — 4.1-fold lower, 14.9 µM

Test system: Trypanosoma brucei rhodesiense
Test: Antitrypanosomal activity against Trypanosoma brucei rhodesiense STIB900 infected in NMRI mouse assessed as day of host death after 60 days at 20 mg/kg, ip qd for 4 days administered after 3 to 6 days postinfection
Format: functional
Details: route intraperitoneal
Procedure, shortened: (§3)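 Female NMRI mice infected ip with 2 104 bloodstream forms of T. b. rhodesiense STIB900. Groups of four mice were treated ip (4 × 20 mg/kg) or po (4 × 50 mg/kg) on four consecutive days, days 3–6 postinfection. Untreated infected controls were included. Tail blood parasitemia was monitored to day 60. Day of death was recorded (cured mice counted as >60) to give mean survival days.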

With `c1cc(Nc2ccc(NC3=NCCN3)cc2)ccc1NC1=NCCN1` the Activity was >60 days.

Test system: Trypanosoma cruzi
Test: Antiprotozoal activity against trypomastigote forms of Trypanosoma cruzi Tulahuen C2C4 expressing LacZ by colorimetric CPRG assay
Details: not given

Point of comparison: `c1cc(Nc2ccc(NC3=NCCS3)cc2)ccc1NC1=NCCS1`, IC50 30 µM. Against it:
- O=C1c2ccccc2C(=O)N1CCN(OCc1ccccc1)C(=S)Nc1ccc(Nc2ccc(NC(=S)N(CCN3C(=O)c4ccccc4C3=O)OCc3ccccc3)cc2)cc1 — higher, > 100 µM
- CON(CCNC(=S)Nc1ccc(Nc2ccc(NC(=S)NCCN(OC)S(=O)(=O)c3ccccc3[N+](=O)[O-])cc2)cc1)S(=O)(=O)c1ccccc1[N+](=O)[O-] — higher, > 108 µM
- CON(CCN1C(=O)c2ccccc2C1=O)C(=S)Nc1ccc(Nc2ccc(NC(=S)N(CCN3C(=O)c4ccccc4C3=O)OC)cc2)cc1 — higher, > 124 µM
- CCON(CCNC(=S)Nc1ccc(Nc2ccc(NC(=S)NCCN(OCC)S(=O)(=O)c3ccccc3[N+](=O)[O-])cc2)cc1)S(=O)(=O)c1ccccc1[N+](=O)[O-] — higher, > 104 µM

Test system: not listed separately
Test: Selectivity index, ratio of IC50 for rat L6 cells to IC50 for chloroquine and pyrimethamine-resistant erythrocytic stages of Plasmodium falciparum K1
Format: toxicity, cell-based
Details: L6 cells versus Plasmodium falciparum K1 erythrocytic stages, read-out: Ratio IC50
Procedure, shortened: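 Selectivity index = IC50 (rat L-6 myoblasts, Alamar blue assay)/IC50 (P. falciparum K1 erythrocytic stages, [3H]hypoxanthine incorporation assay).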

Point of comparison: `c1cc(Nc2ccc(NC3=NCCS3)cc2)ccc1NC1=NCCS1`, selectivity ratio 21. Against it:
- c1cc(Nc2ccc(NC3=NCCN3)cc2)ccc1NC1=NCCN1 — higher, 24100
- CCON(CCNC(=S)Nc1ccc(Nc2ccc(NC(=S)NCCN(OCC)S(=O)(=O)c3ccccc3[N+](=O)[O-])cc2)cc1)S(=O)(=O)c1ccccc1[N+](=O)[O-] — higher, 35

Test system: Trypanosoma brucei rhodesiense
Test: Antitrypanosomal activity against Trypanosoma brucei rhodesiense STIB900 infected in NMRI mouse assessed as day of host death after 60 days at 50 mg/kg, po qd for 4 days administered after 3 to 6 days postinfection
Format: functional
Details: not given
Procedure, shortened: as §3

Molecule `c1cc(Nc2ccc(NC3=NCCN3)cc2)ccc1NC1=NCCN1` has an Activity of 7.75 days.

Source: ChEMBL document CHEMBL1649414, “Synthesis and antiprotozoal activity of N-alkoxy analogues of the trypanocidal lead compound 4,4'-bis(imidazolinylamino)diphenylamine with improved human blood-brain barrier permeability” (J Med Chem, 2011)
